From ChEMBL document CHEMBL1129331, “Synthesis and physicochemical, biological, and pharmacological properties of new bile acids amidated with cyclic amino acids” (J Med Chem, 1996)
In brackets after ≈: the same amount, converted by molar mass.

How the values were obtained:
cholylglycine hydrolase = assay: (§1) The compound was incubated with cholylglycine hydrolase and tested for determining the stability towards C-24 Deamination; format: ADME; settings: cholylglycine hydrolase
Rattus norvegicus [1] = assay: Secretion of Bile acids in Bile Fistula rats after the iv administration of compound, expressed as the maximum secretion rate; format: ADME, organism-based; settings: in vivo
Procedure, shortened: (§2)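 Anaesthetised (ethyl carbamate) male Sprague-Dawley rats, 300-330 g, bile duct cannulated; after 1 h baseline, bile acid sodium salts infused via femoral vein at 10 μmol/min/kg for 1 h. Bile collected 3 h at 15 min intervals; flow gravimetric; BA, cholesterol, phospholipid by enzymatic assays. Smax, Tmax from secretion-vs-time plots; Rs = rate at third hour. n=6, mean ± SD.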

[2] = Critical Micellar concentration was determined; format: ADME
Procedure, shortened: (§3)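 Measured in water from surface tension, using the maximum bubble-pressure method.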

Rattus norvegicus [3] = assay: Secretion of cholesterol in Bile Fistula rats after the iv administration of compound, expressed as the residual secretion rate; format: ADME, organism-based; settings: in vivo
Procedure, shortened: (§4)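 Male Sprague-Dawley rats (300-330 g), urethane-anesthetized, bile duct cannulated. After 1 h baseline, sodium salt infused via femoral vein at 10 μmol/min/kg for 1 h; bile collected at 15-min intervals for 3 h. Flow measured gravimetrically; bile acids, cholesterol and phospholipid measured enzymatically. Smax and Tmax read from secretion-time plots; Rs is the rate at hour 3. Mean ± SD, n=6.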

Rattus norvegicus [4] = assay: Alkaline phosphatase in Bile Fistula rats after iv coinfusion of TCDCA and compound.; format: ADME, organism-based; settings: in vivo
Procedure, shortened: (§5)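 Bile fistula Sprague-Dawley rats (200-250 g). TCDCA and test bile acid given as sodium salts, coinfused via jugular vein, each at 8 μmol/min/kg for 1 h. Bile collected at 30-min intervals for 3 h. Calcium, ALP and LDH in bile measured enzymatically; bile acid composition by HPLC (65% methanol, 15 mM ammonium acetate, pH 5.4). Mean ± SD.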

Rattus norvegicus [5] = assay: Secretion of Bile in Bile Fistula rats after the iv administration of compound, expressed as the residual secretion rate; format: ADME, organism-based; settings: in vivo; procedure, shortened: as §2
Rattus norvegicus [6] = assay: Bile flow in Bile Fistula rats after iv coinfusion of TCDCA and compound.; format: ADME, organism-based; settings: in vivo; procedure, shortened: as §5
Rattus norvegicus [7] = assay: Calcium output in Bile Fistula rats after iv coinfusion of TCDCA and compound.; format: ADME, organism-based; settings: in vivo; procedure, shortened: as §5
Rattus norvegicus [8] = assay: Secretion of Bile in Bile Fistula rats after the iv administration of compound, expressed as the maximum secretion rate; format: ADME, organism-based; settings: in vivo; procedure, shortened: as §4
Rattus norvegicus [9] = assay: Secretion of phospholipid in Bile Fistula rats after the iv administration of compound, expressed as the residual secretion rate; format: ADME, organism-based; settings: in vivo; procedure, shortened: as §2
[10] = (§6) The compound was incubated with human stools and tested for determining the stability towards 7-dehydroxylation; format: ADME, organism-based
Procedure, shortened: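 Homogenized fresh human stool (500 mg) in 5 mL chopped meat-glucose medium; bile acid added at 0.05 mM final; 37 °C. Sampled at 0–72 h and stopped with 30% KOH. Bile acids recovered by C-18 solid-phase extraction, then analyzed by TLC and by HPLC with 75% methanol/15 mM ammonium acetate, pH 5.4.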

Rattus norvegicus [11] = assay: Secretion of cholesterol in Bile Fistula rats after the iv administration of compound, expressed as the maximum secretion rate; format: ADME, organism-based; settings: in vivo; procedure, shortened: as §2
[12] = Critical micellar pH was determined
Procedure, shortened: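 20 mL of 50 mM bile salt solution titrated with 0.1 M HCl. CMpH is taken as the pH at which precipitate of the protonated form is first seen by turbidity at 500 nm. Confirmed by back-titration with 0.1 M NaOH until the suspension clears.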

[13] = Water solubility was determined; format: ADME; settings: read-out: WS
Procedure, shortened: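 Protonated form; measured on saturated solutions at pH 1.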

Rattus norvegicus [14] = assay: Maximum biliary secretion rate of TCDCA after iv coinfusion in Bile fistula rats.; format: ADME, organism-based; settings: in vivo; procedure, shortened: as §5
[15] = Relative lipophilicity was determined; format: physicochemical; settings: C-18 reverse phase HPLC
Procedure, shortened: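 C-18 reverse-phase HPLC run isocratically at 0.9 mL/min. Mobile phase 65% (v/v) aqueous methanol with 2 mM ammonium acetate, pH 7, so that all bile acids are fully ionized.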

Rattus norvegicus [16] = assay: Lactate dehydrogenase in Bile Fistula rats after iv coinfusion of TCDCA and compound.; format: ADME, organism-based; settings: in vivo; procedure, shortened: as §5
Rattus norvegicus [17] = assay: Secretion of Bile acids in Bile Fistula rats after the iv administration of compound, expressed as the residual secretion rate; format: ADME, organism-based; settings: in vivo; procedure, shortened: as §4
Rattus norvegicus [18] = assay: Secretion of phospholipid in Bile Fistula rats after the iv administration of compound, expressed as the maximum secretion rate; format: ADME, organism-based; settings: in vivo; procedure, shortened: as §2
[19] = (§7) Partition coefficient (logP); format: physicochemical; settings: octanol/water
Procedure, shortened: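 Octanol/water partition coefficient of the protonated species, calculated rather than measured.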

[20] = Acidity constant was determined; format: ADME
Rattus norvegicus [21] = assay: Maximum biliary secretion rate of bile acids after iv coinfusion in Bile fistula rats.; format: ADME, organism-based; settings: in vivo; procedure, shortened: as §5
[22] = Critical Micellar concentration of the compound. was determined; format: ADME; procedure, shortened: as §3
Rattus norvegicus [23] = assay: Maximum biliary secretion rate of TCDCA after iv confusion in Bile fistula rats.; format: ADME, organism-based; settings: in vivo
[24] = as §6; format: ADME, organism-based; remark: listed apart in the source
Procedure, shortened: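 Homogenised fresh human stool (500 mg) in 5 mL chopped meat-glucose medium with bile acid at 0.05 mM final, incubated at 37 °C; stopped with 30% KOH at 0, 4, 8, 16, 20, 24 and 72 h. Supernatant extracted on C-18 solid phase, analysed by TLC and HPLC (aqueous methanol 75%, 15 mM ammonium acetate, apparent pH 5.4).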

Rattus norvegicus [25] = assay: Secretion of cholesterol in Bile Fistula rats after the iv administration of compound, expressed as the maximum secretion rate i; format: ADME, organism-based; settings: in vivo; procedure, shortened: as §4
[26] = as §7; format: physicochemical; settings: octanol/water; remark: listed apart in the source
Rattus norvegicus [27] = assay: Maximum biliary secretion rate of bile acids after iv confusion in Bile fistula rats.; format: ADME, organism-based; settings: in vivo
[28] = as §1; format: ADME

## CC(CCC(=O)NCC(=O)O)C1CC[C@H]2[C@@H]3[C@H](O)CC4C[C@H](O)CCC4(C)[C@H]3CCC12C (stereo partly drawn)
Cholylglycine hydrolase
  half-life: 4 h
Rattus norvegicus [1]
  Smax: 6.1 µM/min/kg
[2]
  CMC: 12 mM
Rattus norvegicus [3]
  Rs: 18 nM/min/kg
Rattus norvegicus [4]
  [ALP]max: 150 IU/L
Rattus norvegicus [5]
  Rs: 2.7 mL/h/kg
Rattus norvegicus [6]
  Smax: 3.78 mL/h/kg
Rattus norvegicus [7]
  Smax: 0.22 µM/min/kg
Rattus norvegicus [8]
  Smax: 4.62 mL/h/kg
Rattus norvegicus [9]
  Rs: 0.1 µM/min/kg
[10]
  half-life: 2 h
Rattus norvegicus [11]
  Smax: 51 nM/min/kg
[12]
  CMpH: 7.1
[13]
  solubility: 8 µM (≈ 3.6 µg/mL)
Rattus norvegicus [14]
  Smax: 3.13 µM/min/kg
[15]
  rK: 0.85
Rattus norvegicus [16]
  [LDH]max: 37 UI l-1
Rattus norvegicus [17]
  Rs: 0.8 µM/min/kg
Rattus norvegicus [18]
  Smax: 0.23 µM/min/kg
[19]
  logP: 3.53
[20]
  pKa: 3.9
Rattus norvegicus [21]
  Smax: 3.33 µM/min/kg

## C[C@H](CCC(=O)O)[C@H]1CC[C@H]2[C@@H]3[C@@H](O)C[C@@H]4C[C@H](O)CC[C@]4(C)[C@H]3CC[C@]12C [URSODIOL]
Rattus norvegicus [1]
  Smax: 0.0042 µM/min/g
[22]
  CMC: 26 mM
Rattus norvegicus [23]
  Smax: 1.56 µM/min/kg
Rattus norvegicus [3]
  Rs: 24 nM/min/kg
Rattus norvegicus [4]
  [ALP]max: 217 IU/L
Rattus norvegicus [5]
  Rs: 2.82 mL/h/kg
Rattus norvegicus [6]
  Smax: 4.32 mL/h/kg
[24]
  half-life: 2 h
Rattus norvegicus [7]
  Smax: 0.00018 µM/min/g
Rattus norvegicus [25]
  Smax: 55 nM/min/kg
Rattus norvegicus [8]
  Smax: 6.96 mL/h/kg
Rattus norvegicus [9]
  Rs: 0.00012 µM/min/g
[12]
  CMpH: 8.4
[13]
  solubility: 8 µM (≈ 3.14 µg/mL)
[15]
  rK: 1
Rattus norvegicus [16]
  [LDH]max: 115 UI l-1
Rattus norvegicus [17]
  Rs: 0.0008 µM/min/g
Rattus norvegicus [18]
  Smax: 0.00026 µM/min/g
[26]
  logP: 5.69
Rattus norvegicus [27]
  Smax: 1.72 µM/min/kg

## C[C@H](CCC(=O)NCCS(=O)(=O)O)[C@H]1CC[C@H]2[C@@H]3C[C@H](O)C4C[C@H](O)CC[C@]4(C)[C@H]3CC[C@]12C (stereo in doubt; form 1)
[28]
  T1/2: 4 h
